Compounds with a hit are over-represented: about 3.1% of the library has one in this group of screens.
Apaf-1 inh – blocks human Apaf-1 apoptosome activity; reconstituted apoptosome caspase-3 activity, DEVD-Rh110 fluorescence; inhibition, % at 20 µM; hit rate 0.71% among 330,000; AID 489030; active means inhibition of at least 40% at 20 µM;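 further: plate controls were DMSO wells for no effect and DEVD-CHO caspase inhibitor wells for full effect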
Target sequence (O14727 whole entry, looked up): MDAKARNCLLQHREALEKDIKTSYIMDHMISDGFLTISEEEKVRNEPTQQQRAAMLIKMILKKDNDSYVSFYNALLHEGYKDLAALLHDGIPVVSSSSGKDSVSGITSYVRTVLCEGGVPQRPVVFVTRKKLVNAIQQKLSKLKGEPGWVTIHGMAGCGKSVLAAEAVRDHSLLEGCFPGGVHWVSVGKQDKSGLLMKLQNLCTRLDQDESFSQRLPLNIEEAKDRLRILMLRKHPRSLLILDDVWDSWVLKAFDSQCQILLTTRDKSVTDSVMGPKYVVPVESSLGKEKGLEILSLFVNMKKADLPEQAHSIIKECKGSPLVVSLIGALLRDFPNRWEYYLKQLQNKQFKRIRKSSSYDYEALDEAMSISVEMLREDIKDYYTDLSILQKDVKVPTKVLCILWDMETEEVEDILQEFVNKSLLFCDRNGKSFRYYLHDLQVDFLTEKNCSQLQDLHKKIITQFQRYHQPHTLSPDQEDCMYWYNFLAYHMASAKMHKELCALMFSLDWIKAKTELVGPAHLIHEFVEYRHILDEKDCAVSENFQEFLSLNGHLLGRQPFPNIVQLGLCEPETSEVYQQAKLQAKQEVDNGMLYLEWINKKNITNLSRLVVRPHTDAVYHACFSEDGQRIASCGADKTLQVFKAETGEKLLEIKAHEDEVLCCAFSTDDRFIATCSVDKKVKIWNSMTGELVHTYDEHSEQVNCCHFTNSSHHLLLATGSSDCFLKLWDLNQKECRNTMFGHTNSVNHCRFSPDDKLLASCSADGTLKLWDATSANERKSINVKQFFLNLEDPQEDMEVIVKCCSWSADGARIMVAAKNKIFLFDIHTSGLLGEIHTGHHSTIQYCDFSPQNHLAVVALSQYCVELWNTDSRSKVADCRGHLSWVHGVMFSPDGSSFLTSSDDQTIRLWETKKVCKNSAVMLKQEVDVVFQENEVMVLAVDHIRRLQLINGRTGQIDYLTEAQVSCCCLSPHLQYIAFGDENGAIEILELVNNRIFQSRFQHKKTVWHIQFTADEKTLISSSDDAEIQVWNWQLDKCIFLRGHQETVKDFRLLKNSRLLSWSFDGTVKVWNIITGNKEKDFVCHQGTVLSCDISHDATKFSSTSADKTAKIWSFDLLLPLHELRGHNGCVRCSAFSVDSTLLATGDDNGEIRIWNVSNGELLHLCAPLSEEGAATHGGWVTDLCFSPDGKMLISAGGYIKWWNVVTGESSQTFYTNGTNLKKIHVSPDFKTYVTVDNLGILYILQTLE
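System: reconstituted apoptosome with Apaf-1, cytochrome c, caspase-9, procaspase-3, dATP; Signal: Rh110 fluorescence intensity; Schedule: 30 min compound preincubation, 50 min activation, room temperature; Reagent: cytochrome c trigger plus (Z-DEVD)2-Rh110 caspase-3 substrate.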
PAFAH2 FP inh – PAFAH2 (human) inhibition | Q99487 | recombinant PAFAH2, FP-rhodamine activity probe, fluorescence polarization | inhibition, % at 3.39 µM | hit rate 0.99% among 340,000;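 active means inhibition above the mean over all tested compounds plus 3 SD, cut at about 30% in these data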;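 further: inhibitors block probe labeling of enzyme so polarization drops; 0% = enzyme with DMSO and 100% = wells lacking PAFAH2 protein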
pPAFAH inh – pPAFAH (human) enzyme inhibition | Q13093 | recombinant pPAFAH, FP-rhodamine probe fluorescence polarization | inhibition, % at 3.39 µM | hit rate 1.5% among 330,000;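 active means inhibition above the mean inhibition across the screen plus 3 SD, cut at about 25% in these data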;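 further: inhibitors block binding of the rhodamine activity-based probe so polarization drops; 0% = enzyme with DMSO and 100% = wells lacking pPAFAH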
PAFAH1B2 inh – blocks human PAF acetylhydrolase 1b catalytic subunit 2. P68402. recombinant PAFAH1B2, FP-rhodamine activity probe, fluorescence polarization. inhibition, % at 3.39 µM. hit rate 1.2% among 340,000;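 active means inhibition above the mean of all tested compounds plus 3 SD, cut at about 24% in these data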;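 further: 0% = enzyme with DMSO and 100% = wells lacking PAFAH1B2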
PAFAH1B3 FP inh – PAFAH1B3 (human) inhibition | recombinant PAFAH1B3, FP-rhodamine probe, fluorescence polarization | Q15102 | inhibition, % at 3.39 µM | hit rate 0.28% among 340,000;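 active means inhibition above the screen-wide average of all tested compounds plus 3 SD, cut at about 25% in these data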;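 further: 0% = enzyme with DMSO only and 100% = wells lacking PAFAH1B3 protein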
pPAFAH FP conf – pPAFAH (human) inhibition, confirmed; shares compounds with pPAFAH inh; recombinant pPAFAH, FP-Rh probe fluorescence polarization; inhibition, % at 3.39 µM; hit rate 72% among 2,300; AID 463230;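 active means mean inhibition of the triplicate above the hit cutoff set for the earlier primary screen, cut at about 25% in these data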;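 further: 0% = enzyme with DMSO and 100% = wells lacking pPAFAH enzyme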
* = called active by the depositor; / = not tested or not shown; ! = a repeat was not active.

SMILES	Apaf-1 inh	PAFAH2 FP inh	pPAFAH inh	PAFAH1B2 inh	PAFAH1B3 FP inh	pPAFAH FP conf
O=C1NC(=O)N(c2ccccc2)C(=O)/C1=C\c1ccc([N+](=O)[O-])o1	0	/	19	/	/	/
Cc1ccc(N2C(=O)NC(=O)/C(=C/C=C/c3ccco3)C2=O)cc1	14	2	19	2	-1	/
CN1CC[C@]23c4c5ccc(O)c4OC2C(O)C=CC3[C@H]1C5 (stereo partly drawn)	-3	-5	5	-1	7	/
COCCN1Cc2cc(=O)n3c([nH]c4ccccc43)c2C1=N	-20	11	11	-5	4	/
Cc1cc(C(=O)CS(=O)(=O)c2ccccc2)cc(C)c1OC(=O)N(C)C	12	9	38*	6	6	4
CC1CCN(C(=O)COC(=O)c2cn(C)c3ccccc23)CC1	4	-4	-3	5	1	/
CCOC(=O)C1CCN(C=C2C(=O)N(C)C(=S)N(C)C2=O)CC1	-1	-6	2	5	12	/
Cc1ccccc1-n1c(O)c(C=Nc2ccc(N(C)C)cc2)c(=O)[nH]c1=O	24	4	46*	5	3	1
CC1(C)OC(c2ccccc2)=C/C(=C/C=C2C(=O)NC(=S)NC2=O)O1	38	/	-21	/	/	/
FC(F)(F)c1ccc2c(c1)N(CCCN1CCN(CCCl)CC1)c1ccccc1S2	13	-5	38*	-1	11	31*
Nc1ncc([N+](=O)[O-])s1	9	10	1	-3	-1	/
O=c1[nH]c(=S)n(-c2ccc(Br)cc2)c(O)c1C=Nc1ccc(N2CCOCC2)cc1	15	10	57*	2	-1	33*
Cn1cccc1/C=C1/C(=O)NC(=S)N(Cc2ccc(F)cc2)C1=O	17	44*	61*	55*	3	45*
O=c1[nH]c(=S)[nH]c(O)c1N=Nc1cc(S(=O)(=O)Nc2ccc(Cl)cc2)ccc1Cl	11	24	49*	21	43*	95*
CN(C)[C@@H]1C(=O)C(C(N)=O)=C(O)[C@@]2(O)C(=O)C3=C(O)c4c(O)cccc4[C@@](C)(O)C3[C@H](O)C12 (stereo partly drawn)	-13	47*!	64*	31*!	26*!	-3
COc1cccc(C2(O)CCN(CC(=O)Nc3nc(C)cs3)CC2)c1	-9	-5	-2	3	-1	/
C[N+](C)(C)CC(=O)Nc1ccc(Cl)cc1C(=O)c1ccccc1	-3	3	-6	2	12	/
CC(C)c1ccc(-n2c(O)c(/C=N/NC(=O)c3ccccc3O)c(=O)[nH]c2=S)cc1	-4	-18	47*	-8	-13	45*
Cc1ccc(N=Cc2c(O)n(-c3ccc(C)cc3)c(=O)[nH]c2=O)cc1	-1	6	6	6	4	/
COc1ccc(CC2(CCc3ccncc3)C(=O)NC(=O)NC2=O)c(OC)c1	2	6	6	7	2	/
O=C(COC(=O)Cc1ccccc1)Nc1ncc(Cl)cc1Cl	4	0	35*	-2	4	23
C=CCn1c(O)c(C=Nc2ccc(N(CC)CC)cc2)c(=O)[nH]c1=O	3	4	43*	2	8	-1
Cc1cccc(N2C(=O)NC(=O)/C(=C/c3cc4c(cc3[N+](=O)[O-])OCO4)C2=O)c1	11	17	42*	1	2	-1
COc1ccc2c3c1OC1[C@H](O)CCC4[C@@H](C2)N(C)CC[C@]314 (stereo partly drawn)	-7	2	35*	0	5	2
CCCC(=O)N(C)C1=Nc2ccc(Cl)cc2C(c2ccccc2)=[N+]([O-])C1	9	3	5	3	2	/
SMILES	Apaf-1 inh	PAFAH2 FP inh	pPAFAH inh	PAFAH1B2 inh	PAFAH1B3 FP inh	pPAFAH FP conf
COc1ccc(CCN)cc1OC	-5	-1	3	1	-2	/
CCN(CCNc1ccc([N+](=O)[O-])c2cccnc12)S(=O)(=O)c1ccc(Cl)cc1	13	1	8	4	2	/
O=C(c1ccco1)c1cn(Cc2ccccc2Cl)c2ccccc12	25	-3	74*	-2	9	76*
O=C(c1cn(Cc2ccccc2)c2ccccc12)C1CC1	8	-3	-5	3	1	/
Cc1ccc(C(=O)N2CC2C)cc1 (stereo not drawn)	/	2	/	-1	-9	/
CCc1ccc(NP(=O)(Oc2ccccc2F)Oc2ccccc2F)cc1	24	-3	3	5	-3	/
O=C(N/N=C/c1c(O)n(C2CCCCC2)c(=S)[nH]c1=O)c1ccccc1	12	6	12	5	19	/
C[C@]12CCC3[C@@H](CCC4=CC(=O)CC[C@@]43CO)C1CCC2=O (stereo partly drawn)	2	6	5	0	7	/
Cc1cccc(N=Cc2c(O)n(-c3ccccc3C)c(=O)[nH]c2=O)c1	-21	-5	4	0	6	/
O=[N+]([O-])c1ccc(NCc2ccccc2)c2nonc12	35	/	47*	/	/	41*
CN(C)C1C(=O)C(C(N)=O)=C(O)C2(O)C(=O)C3=C(O)c4c(O)cccc4C(C)(O)C3CC12 (stereo not drawn)	/	-9	36*	6	7	-1
COc1cc2c(cc1OC)-c1c(OC)c(OC)c(OC)c3ccnc(c13)C2=O	15	/	38*	/	/	19
CC(=O)N1CCN(c2ccc(N=Cc3c(O)n(-c4ccc(Cl)cc4)c(=O)[nH]c3=O)cc2)CC1	1	-2	41*	6	5	17
Cc1cc(C)c(N=Cc2c(O)[nH]c(=O)[nH]c2=O)c(C)c1	1	2	0	3	11	/
CC1CCCC(NC(=O)COC(=O)Cc2ccccc2)C1C (stereo not drawn)	-2	25	40*	5	-3	39*
N#C/C=C/C#N	-28	-4	4	3	5	/
O=C1NC(=O)N(c2ccccc2)C(=O)/C1=C\c1ccc([N+](=O)[O-])s1	19	/	56*	/	/	46*
Cc1ccc(N2C(=O)NC(=O)/C(=C\c3cnc(-c4ccccc4)nc3)C2=O)cc1	-2	3	3	-7	4	/
O=C1NC(=O)N(Cc2ccc(F)cc2)C(=O)/C1=C\C=C\c1ccco1	30	26	36*	30*	8	9
CC(C)c1ccc(N2C(=O)NC(=O)/C(=C/C=C/c3ccco3)C2=O)cc1	/	6	43*	1	-1	7
CCC(=O)c1cn(Cc2ccccc2C#N)c2ccccc12	-4	3	8	4	3	/
